Experimental data: ChEMBL document CHEMBL1641579, “Synthesis and biological evaluation of 7-substituted-1-(3-bromophenylamino)isoquinoline-4-carbonitriles as inhibitors of myosin light chain kinase and epidermal growth factor receptor” (Bioorg Med Chem, 2011)

Experiments:
Type in all cases: functional
[1] = Growth inhibition of human HCC1171 cells assessed as ATP level after 96 hrs by CellTiter-Glo assay; conditions: HCC1171, 96 h
Summary of the method: (§1)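 NSCLC lines maintained as in earlier work and authenticated by mutational analysis and SNP arrays. Cells were plated in 384-well format and allowed 24 h before compound addition as 10 threefold serial dilutions (DMSO stocks). After 96 h, viability was read as cellular ATP by CellTiter-Glo. GI50 was fitted with an R package.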

[2] = test system: NCI-H2087; assay: Growth inhibition of human NCI-H2087 cells assessed as ATP level after 96 hrs by CellTiter-Glo assay; conditions: NCI-H2087, 96 h
[3] = Growth inhibition of human HCC827 cells assessed as ATP level after 96 hrs by CellTiter-Glo assay; conditions: HCC827, 96 h; summary of the method: as §1
[4] = Growth inhibition of human NCI-H3122 cells assessed as ATP level after 96 hrs by CellTiter-Glo assay; conditions: NCI-H3122, 96 h
[5] = Growth inhibition of human HCC515 cells assessed as ATP level after 96 hrs by CellTiter-Glo assay; conditions: HCC515, 96 h; summary of the method: as §1
[6] = test system: NCI-H1563; assay: Growth inhibition of human NCI-H1563 cells assessed as ATP level after 96 hrs by CellTiter-Glo assay; conditions: NCI-H1563, 96 h; summary of the method: as §1
[7] = test system: HOP-62; assay: Growth inhibition of human HOP62 cells assessed as ATP level after 96 hrs by CellTiter-Glo assay; conditions: HOP-62, 96 h; summary of the method: as §1
[8] = Growth inhibition of human HCC2429 cells assessed as ATP level after 96 hrs by CellTiter-Glo assay; conditions: HCC2429, 96 h; summary of the method: as §1
[9] = test system: NCI-H1648; assay: Growth inhibition of human NCI-H1648 cells assessed as ATP level after 96 hrs by CellTiter-Glo assay; conditions: NCI-H1648, 96 h; summary of the method: as §1
[10] = Growth inhibition of human HCC2279 cells assessed as ATP level after 96 hrs by CellTiter-Glo assay; summary of the method: as §1
[11] = Growth inhibition of human NCI-H1781 cells assessed as ATP level after 96 hrs by CellTiter-Glo assay; conditions: NCI-H1781, 96 h; summary of the method: as §1
[12] = Growth inhibition of human HCC1833 cells assessed as ATP level after 96 hrs by CellTiter-Glo assay; summary of the method: as §1
[13] = test system: Calu-1; assay: Growth inhibition of human Calu1 cells assessed as ATP level after 96 hrs by CellTiter-Glo assay; conditions: Calu-1, 96 h; summary of the method: as §1
[14] = test system: NCI-H596; assay: Growth inhibition of human NCI-H596 cells assessed as ATP level after 96 hrs by CellTiter-Glo assay; conditions: NCI-H596, 96 h
[15] = test system: NCI-H1770; assay: Growth inhibition of human NCI-H1770 cells assessed as ATP level after 96 hrs by CellTiter-Glo assay; conditions: NCI-H1770, 96 h; summary of the method: as §1
[16] = Growth inhibition of human H441 cells assessed as ATP level after 96 hrs by CellTiter-Glo assay; conditions: NCI-H441, 96 h; summary of the method: as §1
[17] = Growth inhibition of human NCI-H1915 cells assessed as ATP level after 96 hrs by CellTiter-Glo assay; conditions: NCI-H1915, 96 h
Summary of the method: (§2)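 Human NSCLC cells, maintained as described previously and authenticated by mutational analysis and SNP arrays, were plated and incubated 24 h. Compounds were dissolved in DMSO and added as 10 threefold serial dilutions. Viability was read after 96 h as cellular ATP content by luminescence, and half-maximal inhibitory concentrations were fitted to give GI50.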

[18] = Growth inhibition of human NCI-H1568 cells assessed as ATP level after 96 hrs by CellTiter-Glo assay; conditions: NCI-H1568, 96 h; summary of the method: as §1
[19] = Growth inhibition of human NCI-H1944 cells assessed as ATP level after 96 hrs by CellTiter-Glo assay; conditions: NCI-H1944, 96 h; summary of the method: as §2
[20] = Growth inhibition of human NCI-H2077 cells assessed as ATP level after 96 hrs by CellTiter-Glo assay; conditions: NCI-H2077, 96 h
[21] = test system: NCI-H2030; assay: Growth inhibition of human NCI-H2030 cells assessed as ATP level after 96 hrs by CellTiter-Glo assay; conditions: NCI-H2030, 96 h
[22] = test system: NCI-H1650; assay: Growth inhibition of human NCI-H1650 cells assessed as ATP level after 96 hrs by CellTiter-Glo assay; conditions: NCI-H1650, 96 h; summary of the method: as §1
[23] = test system: A-427; assay: Growth inhibition of human A427 cells assessed as ATP level after 96 hrs by CellTiter-Glo assay; conditions: A-427, 96 h; summary of the method: as §1
[24] = test system: NCI-H358; assay: Growth inhibition of human NCI-H358 cells assessed as ATP level after 96 hrs by CellTiter-Glo assay; conditions: NCI-H358, 96 h
[25] = Growth inhibition of human HCC15 cells assessed as ATP level after 96 hrs by CellTiter-Glo assay; conditions: HCC15, 96 h; summary of the method: as §1
[26] = test system: NCI-H1993; assay: Growth inhibition of human NCI-H1993 cells assessed as ATP level after 96 hrs by CellTiter-Glo assay; conditions: NCI-H1993, 96 h
[27] = test system: Calu-6; assay: Growth inhibition of human Calu6 cells assessed as ATP level after 96 hrs by CellTiter-Glo assay; conditions: Calu-6, 96 h; summary of the method: as §1
[28] = Growth inhibition of human HCC95 cells assessed as ATP level after 96 hrs by CellTiter-Glo assay; conditions: HCC95, 96 h; summary of the method: as §1
[29] = Growth inhibition of human COLO699 cells assessed as ATP level after 96 hrs by CellTiter-Glo assay; conditions: COLO 699, 96 h; summary of the method: as §1
[30] = Growth inhibition of human NCI-H2172 cells assessed as ATP level after 96 hrs by CellTiter-Glo assay; conditions: NCI-H2172, 96 h
[31] = Growth inhibition of human HCC366 cells assessed as ATP level after 96 hrs by CellTiter-Glo assay; conditions: HCC366, 96 h; summary of the method: as §1
[32] = test system: NCI-H1792; assay: Growth inhibition of human NCI-H1792 cells assessed as ATP level after 96 hrs by CellTiter-Glo assay; conditions: NCI-H1792, 96 h
Summary of the method: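 NSCLC lines maintained as previously described, authenticated by mutational analysis and SNP arrays. Cells seeded and incubated 24 h, then given compound (DMSO stocks) as 10 threefold serial dilutions. Viability read after 96 h as cellular ATP content (CellTiter-Glo). GI50 derived by curve fitting of half-maximal inhibition.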

[33] = Growth inhibition of human NCI-H2882 cells assessed as ATP level after 96 hrs by CellTiter-Glo assay; conditions: NCI-H2882, 96 h
[34] = test system: NCI-H2009; assay: Growth inhibition of human NCI-H2009 cells assessed as ATP level after 96 hrs by CellTiter-Glo assay; conditions: NCI-H2009, 96 h
[35] = Growth inhibition of human NCI-H2887 cells assessed as ATP level after 96 hrs by CellTiter-Glo assay; conditions: NCI-H2887, 96 h
[36] = Growth inhibition of human HCC1359 cells assessed as ATP level after 96 hrs by CellTiter-Glo assay; summary of the method: as §1

With CN(C)C/C=C/C(=O)Nc1ccc2c(C#N)cnc(Nc3cccc(Br)c3)c2c1 the GI50 [1] was 17.4 µM, the GI50 [2] was 17 µM and the GI50 [3] was 14.3 µM. The GI50 [4] was 16.6 µM, the GI50 [5] was 20.4 µM and the GI50 [6] was 30.9 µM. It also gave a GI50 [7] of 26.9 µM, a GI50 [8] of 19.5 µM and a GI50 [9] of 21.1 µM. For the same compound, the GI50 [10] was 10.6 µM, the GI50 [11] was 10.1 µM and the GI50 [12] was 16.8 µM. For the same compound, the GI50 [13] was 19.7 µM, the GI50 [14] was 19.5 µM and the GI50 [15] was 9.02 µM. It also gave a GI50 [16] of 19.1 µM, a GI50 [17] of 18.2 µM and a GI50 [18] of 30.9 µM. The GI50 [19] was 33.9 µM, the GI50 [20] was 13.2 µM and the GI50 [21] was 34.3 µM. It also gave a GI50 [22] of 15.7 µM, a GI50 [23] of 15.8 µM and a GI50 [24] of 14.5 µM. The GI50 [25] was 19.3 µM, the GI50 [26] was 12.9 µM and the GI50 [27] was 16.4 µM. It also gave a GI50 [28] of 13.3 µM, a GI50 [29] of 15.3 µM and a GI50 [30] of 17.4 µM. The GI50 [31] was 16.6 µM, the GI50 [32] was 26.3 µM and the GI50 [33] was 23.7 µM. The GI50 [34] was 26.3 µM, the GI50 [35] was 15.5 µM and the GI50 [36] was 18.6 µM.
